Active and inactive are the calls of the source. The rule behind the calls is not given here.
How the values were obtained:
[1] = target: Amyloid-beta precursor protein (Homo sapiens) (UniProt P05067); test: Inhibition of amyloid beta(42) aggregation (unknown origin) after 7 days by thioflavin T fluorescence method
Method in brief: (§1)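 Aβ42 at 25 mM (so in the source) in PBS, concentration set by A280 (ε 1490 M-1 cm-1), incubated quiescent at 37 °C for 7 days with compound (range 0–3200 mM as printed, from DMSO; final DMSO 5%). Samples then mixed with […] for 10 min at room temperature. Excitation 450 nm, emission 470–560 nm. Independent triplicates averaged, buffer+ThT+compound background subtracted.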

[2] = target: Amyloid-beta precursor protein (Homo sapiens) (UniProt P05067); test: Inhibition of amyloid beta(42) aggregation (unknown origin) at 100 uM after 7 days by thioflavin T fluorescence method; method in brief: as §1
[3] = target: Amyloid-beta precursor protein (Homo sapiens) (UniProt P05067); test: Inhibition of amyloid beta(42) aggregation (unknown origin) at 100 to 3200 uM after 1.5 hrs using anti-amyloid beta antibody DE2B4 by dot blot analysis
Method in brief: (§2)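 Aβ42 at 25 mM (so in the source) was incubated quiescent at 37 °C for 1.5 h across a compound concentration range (5% DMSO) and spotted on nitrocellulose. For A11, blots were blocked in PBS/0.2% Tween-20, then taken through A11 (1:4000, Hepes pH 7.0, overnight 4 °C) and anti-rabbit-HRP. For DE2B4 (total Aβ), blots were blocked in PBS-Tween/5% milk, then DE2B4 1:20,000 overnight 4 °C and anti-mouse-HRP. Read-out was chemiluminescence.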

[4] = target: Amyloid-beta precursor protein (Homo sapiens) (UniProt P05067); test: Inhibition of amyloid beta(42) aggregation (unknown origin) at 100 to 3200 uM after 1.5 hrs using anti-oligomer A11 antibody by dot blot analysis; method in brief: as §2
[5] = target: Amyloid-beta precursor protein (Homo sapiens) (UniProt P05067); test: Inhibition of amyloid beta(42) aggregation (unknown origin) assessed as A11-positive oligomer formation at 100 uM after 0.5 to 70 hrs by kinetic study
Method in brief: (§3)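 A11 dot-blot time course. Aβ42 at 25 mM (so in the source) was incubated at 37 °C with compound at 100 mM (so in the source), 5% DMSO vehicle (5% water for the reference). Aliquots were taken at 0.5, 1.5, 5, 20, 30, 55 and 70 h, spotted on nitrocellulose, then probed with A11 and anti-rabbit-HRP. Read-out was chemiluminescence.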

[6] = target: Amyloid-beta precursor protein (Homo sapiens) (UniProt P05067); test: Inhibition of amyloid beta(42) aggregation (unknown origin) assessed as A11-positive oligomer formation at 100 uM up to 1.5 hrs by kinetic study; method in brief: as §3
[7] = target: Amyloid-beta precursor protein (Homo sapiens) (UniProt P05067); test: Inhibition of amyloid beta(42) aggregation (unknown origin) at 100 uM up to 1.5 hrs by thioflavin T fluorescence-based kinetic study
Method in brief: (§4)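 In situ ThT kinetics. Aβ42 at 25 mM (so in the source) in PBS was incubated at 37 °C in sealed wells with 15 mM ThT and compound at 100 mM (so in the source), diluted 20-fold from DMSO to 5% DMSO. Fluorescence was read at intervals with excitation 450 nm and emission 470–600 nm. Background was corrected for ThT plus vehicle, with or without compound.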

[8] = target: Amyloid-beta precursor protein (Homo sapiens) (UniProt P05067); test: Inhibition of amyloid beta(42) aggregation (unknown origin) at 100 uM after 5 hrs by thioflavin T fluorescence-based kinetic study; method in brief: as §4
[9] = target: Amyloid-beta precursor protein (Homo sapiens) (UniProt P05067); test: Inhibition of amyloid beta(42) aggregation (unknown origin) at 100 uM after 7 days by transmission electron microscopy
Method in brief: (§5)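 Aβ42 at 25 mM (so in the source) was incubated with compound at 37 °C for 7 days. Aliquots were adsorbed for 1 min onto carbon-coated Formvar copper grids, then blotted, washed and negatively stained for transmission electron microscopy.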

[10] = target: Amyloid-beta precursor protein (Homo sapiens) (UniProt P05067); test: Inhibition of amyloid beta(42) aggregation (unknown origin) at 0.78 to 3200 uM after 1.5 hrs using anti-amyloid beta antibody DE2B4 by dot blot analysis; method in brief: as §2
[11] = target: Amyloid-beta precursor protein (Homo sapiens) (UniProt P05067); test: Inhibition of amyloid beta(42) aggregation (unknown origin) at 0.78 to 3200 uM after 1.5 hrs using anti-oligomer A11 antibody by dot blot analysis; method in brief: as §2
[12] = target: Amyloid-beta precursor protein (Homo sapiens) (UniProt P05067); test: Inhibition of amyloid beta(42) aggregation (unknown origin) at 3200 uM after 7 days by thioflavin T fluorescence method; method in brief: as §1
[13] = target: Amyloid-beta precursor protein (Homo sapiens) (UniProt P05067); test: Inhibition of amyloid beta(42) aggregation (unknown origin) at 100 to 3200 uM after 7 days by transmission electron microscopy; method in brief: as §5
[14] = target: Amyloid-beta precursor protein (Homo sapiens) (UniProt P05067); test: Inhibition of amyloid beta(42) aggregation (unknown origin) at 0.75 to 100 uM after 7 days by thioflavin T fluorescence method; method in brief: as §1
[15] = target: Amyloid-beta precursor protein (Homo sapiens) (UniProt P05067); test: Inhibition of amyloid beta(42) aggregation (unknown origin) at 100 to 200 uM after 7 days by transmission electron microscopy; method in brief: as §5

Chain of Amyloid-beta precursor protein (Homo sapiens) (P05067 whole entry): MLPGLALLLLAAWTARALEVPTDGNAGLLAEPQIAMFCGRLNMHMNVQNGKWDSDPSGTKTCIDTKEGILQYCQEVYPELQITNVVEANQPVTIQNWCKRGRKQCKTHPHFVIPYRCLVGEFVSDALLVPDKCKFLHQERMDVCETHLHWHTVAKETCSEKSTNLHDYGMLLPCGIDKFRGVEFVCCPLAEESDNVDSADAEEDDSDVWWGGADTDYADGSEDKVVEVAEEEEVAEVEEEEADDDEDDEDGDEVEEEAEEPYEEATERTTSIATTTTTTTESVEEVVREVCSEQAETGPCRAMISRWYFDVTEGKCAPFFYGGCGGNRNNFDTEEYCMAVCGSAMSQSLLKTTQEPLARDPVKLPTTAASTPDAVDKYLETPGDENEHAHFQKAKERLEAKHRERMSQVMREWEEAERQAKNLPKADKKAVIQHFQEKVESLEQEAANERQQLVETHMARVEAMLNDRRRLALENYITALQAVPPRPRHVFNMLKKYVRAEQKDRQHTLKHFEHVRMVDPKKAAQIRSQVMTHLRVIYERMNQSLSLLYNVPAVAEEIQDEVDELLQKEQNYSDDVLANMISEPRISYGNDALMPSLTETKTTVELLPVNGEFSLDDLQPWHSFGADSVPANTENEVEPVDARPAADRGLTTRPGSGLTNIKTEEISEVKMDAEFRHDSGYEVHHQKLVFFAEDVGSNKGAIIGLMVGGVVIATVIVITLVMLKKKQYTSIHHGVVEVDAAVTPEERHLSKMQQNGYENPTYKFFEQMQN

inhibition [1]	inhibition [2]	inhibition [3]	inhibition [4]	inhibition [5]	inhibition [6]	inhibition [7]	inhibition [8]	inhibition [9]	inhibition [10]	inhibition [11]	SMILES	also measured
Dose-dependent effect	Active	Active	Active	Active	Active	Active	inactive				O=C(NCCCC[C@H](NC(=O)OCc1ccccc1)C(=O)ON1C(=O)CCC1=O)OCc1ccccc1	
				inactive				inactive	inactive	inactive	O=C(NCCCC[C@H](NC(=O)OCC1c2ccccc2-c2ccccc21)C(=O)O)OCc1ccccc1	
Dose-dependent effect				inactive							CNc1ccc(C(=O)N[C@@H](CCCCNC(=O)OCc2ccccc2)C(=O)O)cc1	inhibition [12]: Active; inhibition [13]: Active
				inactive							O[C@H]1[C@H](O)[C@@H](O)[C@H](O)[C@@H](O)[C@@H]1O	
				inactive				inactive	inactive	inactive	O=C(NCCCC[C@H](NC(=O)OCc1ccccc1)C(=O)O)OCc1ccccc1	inhibition [14]: inactive
Dose-dependent effect	Active	Active	Active	Active	Active	Active	inactive				CC(C)(C)OC(=O)N[C@@H](CCCCNC(=O)OCc1ccccc1)C(=O)ON1C(=O)CCC1=O	inhibition [15]: Active
